{"source": "ChEMBL document CHEMBL1123139", "about": "“Antiandrogenic activity of a series of des-A-steroid derivatives” (1985)", "key": {"Cricetinae gen. sp. [1]": {"system": "Cricetinae gen. sp.", "assay": "(§1) Local subcutaneous administration (1 mg); Expressed as weight (mg)", "format": "functional", "how_it_was_run": "(§2)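 Male hamsters (100–110 g), castrated 7 days earlier, in groups of four. […] Test compound in 20 μL ethanol was applied daily to the right flank organ, and the contralateral organ received ethanol only. Animals were killed 24 h after the last treatment, and flank organs and prostate were weighed. Results are mean ± SEM.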"}, "Cricetinae gen. sp. [2]": {"system": "Cricetinae gen. sp.", "assay": "Local activity of untreated flank organ in hamster; Expressed as weight (mg)", "format": "functional", "how_it_was_run": "as §2"}, "Cricetinae gen. sp. [3]": {"system": "Cricetinae gen. sp.", "assay": "as §1", "format": "functional", "how_it_was_run": "as §2", "remark": "listed apart in the source"}, "Cricetinae gen. sp. [4]": {"system": "Cricetinae gen. sp.", "assay": "(§3) Tocal subcutaneous administration (1 mg); Expressed as weight (mg)", "format": "functional", "how_it_was_run": "as §2"}, "Cricetinae gen. sp. [5]": {"system": "Cricetinae gen. sp.", "assay": "(§4) Local subcutaneous administration (200 ug); Expressed as weight (mg)", "format": "functional", "how_it_was_run": "as §2"}, "Cricetinae gen. sp. [6]": {"system": "Cricetinae gen. sp.", "assay": "(§5) Tocal subcutaneous administration (200 ug); Expressed as weight (mg)", "format": "functional", "how_it_was_run": "as §2"}, "Cricetinae gen. sp. [7]": {"system": "Cricetinae gen. sp.", "assay": "(§6) Tocal subcutaneous administration (40 ug); Expressed as weight (mg)", "format": "functional", "how_it_was_run": "as §2"}, "Cricetinae gen. sp. [8]": {"system": "Cricetinae gen. sp.", "assay": "as §6", "format": "functional", "how_it_was_run": "as §2", "remark": "listed apart in the source"}, "Cricetinae gen. sp. [9]": {"system": "Cricetinae gen. sp.", "assay": "as §4", "format": "functional", "how_it_was_run": "as §2", "remark": "listed apart in the source"}, "Cricetinae gen. sp. [10]": {"system": "Cricetinae gen. sp.", "assay": "Tocal activity of untreated flank organ in hamster; Expressed as weight (mg)", "format": "functional", "how_it_was_run": "as §2"}, "Cricetinae gen. sp. [11]": {"system": "Cricetinae gen. sp.", "assay": "as §3", "format": "functional", "how_it_was_run": "as §2", "remark": "listed apart in the source"}, "Cricetinae gen. sp. [12]": {"system": "Cricetinae gen. sp.", "assay": "as §5", "format": "functional", "how_it_was_run": "as §2", "remark": "listed apart in the source"}, "Rattus norvegicus [13]": {"system": "Rattus norvegicus", "assay": "In vivo percent increase in rat prostate weight on subcutaneous administration of testosterone propionate along with compound at dose 5 mg/day; Expressed as percent inhibition of weight increase, mg", "format": "functional, Prostate gland", "how_it_was_run": "(§7)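 Immature male rats (70 g), castrated 24 h earlier, in groups of five. […] Controls received vehicle only (sesame oil with 5% benzyl alcohol). Rats were killed 24 h after the last dose, and prostate and seminal vesicles were excised and weighed.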"}, "Rattus norvegicus [14]": {"system": "Rattus norvegicus", "assay": "In Vivo inhibition against increase in immature castrated rat seminal vesicles weight on subcutaneous administration of testosterone propionate at dose 5 mg/kg", "format": "functional"}, "Rattus norvegicus [15]": {"system": "Rattus norvegicus", "assay": "In vivo percent increase rat seminal vesicles weight on subcutaneous administration of testosterone propionate along with compound at dose 5 mg/day; Expressed as percent inhibition of weight increase, mg", "format": "functional", "how_it_was_run": "as §7"}, "Rattus norvegicus [16]": {"system": "Rattus norvegicus", "assay": "In vivo percent increase in rat seminal vesicles weight on subcutaneous administration of testosterone propionate along with compound at dose 1 mg/day; Expressed as percent inhibition of weight increase, mg", "format": "functional"}, "Rattus norvegicus [17]": {"system": "Rattus norvegicus", "assay": "In vivo percent increase in rat prostate weight on subcutaneous administration of testosterone propionate along with compound at dose 1 mg/day; Expressed as percent inhibition of weight increase, mg", "format": "functional, Prostate gland"}, "Cricetinae gen. sp. [18]": {"system": "Cricetinae gen. sp.", "assay": "(§8) Local subcutaneous administration (125 ug); Expressed as weight (mg)", "format": "functional", "how_it_was_run": "as §2"}, "Cricetinae gen. sp. [19]": {"system": "Cricetinae gen. sp.", "assay": "as §8", "format": "functional", "how_it_was_run": "as §2", "remark": "listed apart in the source"}}, "note": "Values joined by “and” are separate entries in the source; they are usually repeats but may differ in a detail not shown here. Equal values may be shown once.", "data": [{"compound": "CCC(=O)O[C@H]1CC[C@H]2[C@@H]3CCC4=CC(=O)CC[C@]4(C)[C@H]3CC[C@]12C.CCC1=C2CCC3(C)C(O)CCC3C2CCC1=O", "values": [{"measurement": "Weight", "setting": "Cricetinae gen. sp. [1]", "value": 134, "unit": "mg"}, {"measurement": "Weight", "setting": "Cricetinae gen. sp. [2]", "value": 34.8, "unit": "mg"}, {"measurement": "Weight", "setting": "Cricetinae gen. sp. [3]", "value": 27.8, "unit": "mg"}]}, {"compound": "CC1=C2CCC3(C)C(O)CCC3C2CCC1=O.CCC(=O)O[C@H]1CC[C@H]2[C@@H]3CCC4=CC(=O)CC[C@]4(C)[C@H]3CC[C@]12C", "values": [{"measurement": "Weight", "setting": "Cricetinae gen. sp. [1]", "value": 144, "unit": "mg"}, {"measurement": "Weight", "setting": "Cricetinae gen. sp. [2]", "value": 37.3, "unit": "mg"}, {"measurement": "Weight", "setting": "Cricetinae gen. sp. [3]", "value": 36.8, "unit": "mg"}]}, {"compound": "CCC(=O)O[C@H]1CC[C@H]2[C@@H]3CCC4=CC(=O)CC[C@]4(C)[C@H]3CC[C@]12C.CCC1=C2CCC3(C)C(OC(C)=O)CCC3C2CCC1=O", "values": [{"measurement": "Weight", "setting": "Cricetinae gen. sp. [1]", "value": 143, "unit": "mg"}, {"measurement": "Weight", "setting": "Cricetinae gen. sp. [4]", "value": 24.8, "unit": "mg"}, {"measurement": "Weight", "setting": "Cricetinae gen. sp. [5]", "value": 145, "unit": "mg"}, {"measurement": "Weight", "setting": "Cricetinae gen. sp. [6]", "value": 108, "unit": "mg"}, {"measurement": "Weight", "setting": "Cricetinae gen. sp. [7]", "value": 38.9, "unit": "mg"}, {"measurement": "Weight", "setting": "Cricetinae gen. sp. [2]", "value": "31.7 mg and 33 mg"}, {"measurement": "Weight", "setting": "Cricetinae gen. sp. [8]", "value": 125, "unit": "mg"}, {"measurement": "Weight", "setting": "Cricetinae gen. sp. [9]", "value": 22.8, "unit": "mg"}, {"measurement": "Weight", "setting": "Cricetinae gen. sp. [10]", "value": "46.2 mg and 42.9 mg and 46.8 mg"}, {"measurement": "Weight", "setting": "Cricetinae gen. sp. [11]", "value": 111, "unit": "mg"}, {"measurement": "Weight", "setting": "Cricetinae gen. sp. [12]", "value": 31.1, "unit": "mg"}, {"measurement": "Weight", "setting": "Cricetinae gen. sp. [3]", "value": 16.8, "unit": "mg"}]}, {"compound": "CC1(C)C(=O)CCC2C1CCC1(C)C(O)CCC21.CCC(=O)O[C@H]1CC[C@H]2[C@@H]3CCC4=CC(=O)CC[C@]4(C)[C@H]3CC[C@]12C", "values": [{"measurement": "Weight", "setting": "Cricetinae gen. sp. [1]", "value": 135, "unit": "mg"}, {"measurement": "Weight", "setting": "Cricetinae gen. sp. [2]", "value": 36.7, "unit": "mg"}, {"measurement": "Weight", "setting": "Cricetinae gen. sp. [3]", "value": 28.4, "unit": "mg"}]}, {"compound": "CCC(=O)O[C@H]1CC[C@H]2[C@@H]3CCC4=CC(=O)CC[C@]4(C)[C@H]3CC[C@]12C.CCC12CCC3=C(C)C(=O)CCC3C1CCC2O", "values": [{"measurement": "Weight", "setting": "Cricetinae gen. sp. [1]", "value": 137, "unit": "mg"}, {"measurement": "Weight", "setting": "Cricetinae gen. sp. [2]", "value": 35.2, "unit": "mg"}, {"measurement": "Weight", "setting": "Cricetinae gen. sp. [3]", "value": 31.9, "unit": "mg"}]}, {"compound": "CC1(C)C(=O)CCC2C1CCC1(C)C(O)CCC21", "note": "(stereo unspecified)", "values": [{"measurement": "Inhibition", "setting": "Rattus norvegicus [13]", "value": 49, "unit": "%"}, {"measurement": "Inhibition of increase in weight", "setting": "Rattus norvegicus [14]", "value": 63, "unit": "%"}]}, {"compound": "CC1=C2CCC3(C)C(O)CCC3C2CCC1=O", "note": "(stereo unspecified)", "values": [{"measurement": "Inhibition", "setting": "Rattus norvegicus [13]", "value": 27, "unit": "%"}, {"measurement": "Inhibition of increase in weight", "setting": "Rattus norvegicus [14]", "value": 54, "unit": "%"}]}, {"compound": "CCC1=C2CCC3(C)C(OC(C)=O)CCC3C2CCC1=O", "note": "(stereo unspecified)", "values": [{"measurement": "Inhibition", "setting": "Rattus norvegicus [15]", "value": 50, "unit": "%"}, {"measurement": "Inhibition", "setting": "Rattus norvegicus [13]", "value": 50, "unit": "%"}]}, {"compound": "CC1=C2C=CC3(C)C(O)CCC3C2CCC1=O", "note": "(stereo unspecified)", "values": [{"measurement": "Inhibition", "setting": "Rattus norvegicus [13]", "value": 25, "unit": "%"}, {"measurement": "Inhibition of increase in weight", "setting": "Rattus norvegicus [14]", "value": 45, "unit": "%"}]}, {"compound": "CCC12CCC3=C(C)C(=O)CCC3C1CCC2O", "note": "(stereo unspecified)", "values": [{"measurement": "Inhibition", "setting": "Rattus norvegicus [13]", "value": 10, "unit": "%"}, {"measurement": "Inhibition of increase in weight", "setting": "Rattus norvegicus [14]", "value": 50, "unit": "%"}]}, {"compound": "CCC1=C2CCC3(C)C(O)CCC3C2CCC1=O", "note": "(stereo in doubt; 5c)", "values": [{"measurement": "Inhibition", "setting": "Rattus norvegicus [13]", "value": 59, "unit": "%"}, {"measurement": "Inhibition of increase in weight", "setting": "Rattus norvegicus [14]", "value": 73, "unit": "%"}]}, {"compound": "CC(=O)O[C@]1(C(C)=O)CC[C@H]2[C@@H]3C=C(Cl)C4=CC(=O)[C@@H]5C[C@@H]5[C@]4(C)[C@H]3CC[C@@]21C", "note": "[CYPROTERONE ACETATE]", "values": [{"measurement": "Inhibition", "setting": "Rattus norvegicus [16]", "value": 73, "unit": "%"}, {"measurement": "Inhibition", "setting": "Rattus norvegicus [17]", "value": 90, "unit": "%"}]}, {"compound": "CCC(=O)O[C@H]1CC[C@H]2[C@@H]3CCC4=CC(=O)CC[C@]4(C)[C@H]3CC[C@]12C", "note": "[TESTOSTERONE PROPIONATE]", "values": [{"measurement": "Weight", "setting": "Cricetinae gen. sp. [18]", "value": "165 mg and 171 mg"}, {"measurement": "Weight", "setting": "Cricetinae gen. sp. [19]", "value": "37.6 mg and 48.5 mg"}, {"measurement": "Weight", "setting": "Cricetinae gen. sp. [2]", "value": "37.6 mg and 49.4 mg"}]}]}
